Experimental data: ChEMBL document CHEMBL5223165, “Discovery of Coumarin-Based MEK1/2 PROTAC Effective in Human Cancer Cells” (ACS Med Chem Lett, 2023)
pIC50: −log10 of the molar value. Calls of active or inactive are those of the source. The calls are words filed in the database; no cut-off is given here.

Columns and labels:
[1] = target: T1, Protein cereblon/Dual specificity mitogen-activated protein kinase kinase 1/Dual specificity mitogen-activated protein kinase kinase 2 (Homo sapiens) (UniProt P36507+Q02750+Q96SW2); assay: Protac activity at CRBN/MEK1/2 in human A549 cells assessed as MEK1/2 degradation at 10 uM incubated for 24 hrs by Western blot analysis relative to control; type: cell-based
[2] = target: T2, von Hippel-Lindau disease tumor suppressor/Dual specificity mitogen-activated protein kinase kinase 2/Dual specificity mitogen-activated protein kinase kinase 1 (Homo sapiens) (UniProt P36507+Q02750+P40337); assay: Protac activity at VHL/MEK1/2 in human A549 cells assessed as MEK1/2 degradation at 10 uM incubated for 24 hrs by Western blot analysis relative to control; type: cell-based
[3] = target: T2, von Hippel-Lindau disease tumor suppressor/Dual specificity mitogen-activated protein kinase kinase 2/Dual specificity mitogen-activated protein kinase kinase 1 (Homo sapiens); assay: Protac activity at VHL/MEK1/2 in human A549 cells assessed as MEK1/2 degradation at 1 uM incubated for 24 hrs by Western blot analysis relative to control; type: cell-based
[4] = target: T1, Protein cereblon/Dual specificity mitogen-activated protein kinase kinase 1/Dual specificity mitogen-activated protein kinase kinase 2 (Homo sapiens); assay: Protac activity at CRBN/MEK1/2 in human A549 cells assessed as MEK1/2 degradation at 1 uM incubated for 24 hrs by Western blot analysis relative to control; type: cell-based
A-375 [5] = assay: Antiproliferative activity against human A-375 cells assessed as inhibition of cell growth at 10 uM incubated for 48 hrs by MTT assay; type: functional; parameters: scale not given: the % may be the effect or the level left
A-375 [6] = assay: Antiproliferative activity against human A-375 cells incubated for 4 days by MTT assay; type: functional, cell-based; details: A-375, 96 h
[7] = target: T3, Dual specificity mitogen-activated protein kinase kinase; MEK1/2 (Homo sapiens, UniProt P36507+Q02750); assay: Induction of MEK1/2 degradation in human A549 cells at 1 uM incubated for 24 hrs in presence of MLN4924 by Western blot analysis; type: cell-based
[8] = target: Dual specificity mitogen-activated protein kinase kinase 2 (Homo sapiens, UniProt P36507); assay: Induction of MEK2 degradation in human A549 cells incubated for 24 hrs by Western blot analysis; type: cell-based
In short: (§1)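 A549 cells exposed to a range of degrader concentrations for 24 h. MEK1 and MEK2 protein levels were read by Western blot, and a separate half-maximal degradation concentration (DC50) was derived for each.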

[9] = target: T3, Dual specificity mitogen-activated protein kinase kinase; MEK1/2; assay: Induction of MEK1/2 degradation in human A549 cells at 1 uM incubated for 4 hrs by Western blot analysis; type: cell-based
In short: (§2)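 Time course in A549 cells at 1 μM degrader, sampled at several time points up to 24 h. MEK1/2 protein reduction was judged by Western blot at each time point.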

[10] = Selectivity ratio of IC50 for human A549 cells to IC50 for human A-375 cells; type: functional
[11] = target: T3, Dual specificity mitogen-activated protein kinase kinase; MEK1/2; assay: Induction of MEK1/2 degradation in human A549 cells at 1 uM incubated for 24 hrs by Western blot analysis; type: cell-based; in short: as §2
A549 = assay: Antiproliferative activity against human A549 cells incubated for 4 days by MTT assay; type: functional, cell-based; details: A549, 96 h
[12] = target: Dual specificity mitogen-activated protein kinase kinase 1 (Homo sapiens, UniProt Q02750); assay: Induction of MEK1 degradation in human A549 cells incubated for 24 hrs by Western blot analysis; type: cell-based; in short: as §1
[13] = target: T3, Dual specificity mitogen-activated protein kinase kinase; MEK1/2; assay: Induction of MEK1/2 degradation in human A549 cells at 1 uM incubated for 24 hrs in presence of MG132 by Western blot analysis; type: cell-based
[14] = target: T3, Dual specificity mitogen-activated protein kinase kinase; MEK1/2; assay: Induction of MEK1/2 degradation in human A-375 cells incubated for 24 hrs by Western blot analysis; type: cell-based
In short: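 A375 cells were given a concentration series of degrader for 24 h. MEK1/2 protein was quantified by immunoblot, and the DC50 (half-maximal degradation concentration) was taken from the dose-response.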

[15] = target: T3, Dual specificity mitogen-activated protein kinase kinase; MEK1/2; assay: Induction of MEK1/2 degradation in human A549 cells at 1 uM incubated for 24 hrs in presence of (2S,4R)-1-((S)-2-amino-3,3-dimethylbutanoyl)-4-hydroxy-N-((S)-1-(4-(4-methylthiazol-5-yl)phenyl)ethyl)pyrrolidine-2-carboxamide by Western blot analysis; type: cell-based
[16] = target: T3, Dual specificity mitogen-activated protein kinase kinase; MEK1/2; assay: Induction of MEK1/2 degradation in human A549 cells at 1 uM incubated for 24 hrs in presence of 3-(3-amino-2-fluorobenzyl)-4-methyl-7-(pyrimidin-2-yloxy)-2H-chromen-2-one by Western blot analysis; type: cell-based
[17] = target: T3, Dual specificity mitogen-activated protein kinase kinase; MEK1/2; assay: Induction of MEK1/2 degradation in human A549 cells assessed as reduction in pERK1/2 levels at 1 to 30 uM incubated for 24 hrs by Western blot analysis; type: cell-based; details: dose 1-30 µM

T2 sequence (P36507 whole entry, looked up): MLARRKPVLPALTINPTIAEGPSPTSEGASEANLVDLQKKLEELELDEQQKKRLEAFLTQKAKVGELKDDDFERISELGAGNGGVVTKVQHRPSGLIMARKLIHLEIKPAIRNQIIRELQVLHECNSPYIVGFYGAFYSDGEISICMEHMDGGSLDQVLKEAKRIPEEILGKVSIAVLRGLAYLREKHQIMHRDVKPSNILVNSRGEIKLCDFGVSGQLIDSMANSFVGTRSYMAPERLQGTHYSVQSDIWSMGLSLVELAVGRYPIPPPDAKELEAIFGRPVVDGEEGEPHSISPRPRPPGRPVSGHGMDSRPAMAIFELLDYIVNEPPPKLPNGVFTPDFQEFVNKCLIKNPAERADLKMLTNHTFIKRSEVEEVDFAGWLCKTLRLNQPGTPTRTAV
T2 sequence (P40337 whole entry, looked up): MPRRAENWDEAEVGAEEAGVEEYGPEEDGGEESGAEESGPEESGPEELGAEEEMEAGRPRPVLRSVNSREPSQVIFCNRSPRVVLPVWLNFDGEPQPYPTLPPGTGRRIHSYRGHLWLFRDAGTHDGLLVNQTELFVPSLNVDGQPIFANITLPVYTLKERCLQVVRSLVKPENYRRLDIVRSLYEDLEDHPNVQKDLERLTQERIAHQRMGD
T2 sequence (Q02750 whole entry, looked up): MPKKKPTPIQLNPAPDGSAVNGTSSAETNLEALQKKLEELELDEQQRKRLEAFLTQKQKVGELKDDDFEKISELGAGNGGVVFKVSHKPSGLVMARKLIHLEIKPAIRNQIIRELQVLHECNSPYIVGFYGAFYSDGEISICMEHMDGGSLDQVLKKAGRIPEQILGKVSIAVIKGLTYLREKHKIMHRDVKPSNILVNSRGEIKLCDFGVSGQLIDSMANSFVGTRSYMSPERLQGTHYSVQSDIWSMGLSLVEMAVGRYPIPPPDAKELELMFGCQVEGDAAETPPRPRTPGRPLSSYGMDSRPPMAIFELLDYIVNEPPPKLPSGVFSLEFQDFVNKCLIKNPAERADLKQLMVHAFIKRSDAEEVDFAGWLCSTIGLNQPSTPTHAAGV
T1 sequence (P36507 whole entry, looked up): as the sequence (P36507 whole entry, looked up) above
T1 sequence (Q02750 whole entry, looked up): as the sequence (Q02750 whole entry, looked up) above
T1 sequence (Q96SW2 whole entry, looked up): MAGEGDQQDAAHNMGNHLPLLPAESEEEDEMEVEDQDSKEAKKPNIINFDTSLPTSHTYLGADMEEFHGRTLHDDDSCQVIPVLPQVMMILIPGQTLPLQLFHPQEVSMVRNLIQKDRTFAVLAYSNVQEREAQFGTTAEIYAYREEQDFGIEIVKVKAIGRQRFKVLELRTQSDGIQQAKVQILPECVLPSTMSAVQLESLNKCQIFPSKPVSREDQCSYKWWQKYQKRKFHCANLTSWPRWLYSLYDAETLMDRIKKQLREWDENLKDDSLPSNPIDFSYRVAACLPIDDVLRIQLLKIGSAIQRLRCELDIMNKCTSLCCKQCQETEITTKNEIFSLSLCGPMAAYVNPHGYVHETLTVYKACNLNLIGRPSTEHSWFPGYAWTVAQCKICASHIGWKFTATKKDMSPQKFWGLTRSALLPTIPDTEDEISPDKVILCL
T3 sequence (P36507 whole entry, looked up): as the sequence (P36507 whole entry, looked up) above
T3 sequence (Q02750 whole entry, looked up): as the sequence (Q02750 whole entry, looked up) above
Dual specificity mitogen-activated protein kinase kinase 1, sequence (Q02750 whole entry): as the sequence (Q02750 whole entry, looked up) above
Dual specificity mitogen-activated protein kinase kinase 2, sequence (P36507 whole entry): as the sequence (P36507 whole entry, looked up) above

Cc1c(Cc2cccc(NCc3cn(CCOCCOCCOCCOCCNc4cccc5c4C(=O)N(C4CCC(=O)NC4=O)C5=O)nn3)c2F)c(=O)oc2cc(Oc3ncccn3)ccc12 (configuration not stated)
Activity [1]: inactive

Cc1ncsc1-c1ccc([C@H](C)NC(=O)[C@@H]2C[C@@H](O)CN2C(=O)[C@@H](NCCOCCOCCOCCn2cc(CNc3cccc(Cc4c(C)c5ccc(Oc6ncccn6)cc5oc4=O)c3)nn2)C(C)(C)C)cc1
Activity [2]: inactive

Cc1ncsc1-c1ccc([C@H](C)NC(=O)[C@@H]2C[C@@H](O)CN2C(=O)[C@@H](NC(=O)CCC(=O)NCCCCCCC(=O)Nc2cccc(Cc3c(C)c4ccc(Oc5ncccn5)cc4oc3=O)c2F)C(C)(C)C)cc1
Activity [3]: 70%

Cc1c(Cc2cccc(NCc3cn(CCOCCOCCNc4cccc5c4C(=O)N(C4CCC(=O)NC4=O)C5=O)nn3)c2)c(=O)oc2cc(Oc3ncccn3)ccc12 (configuration not stated)
Activity [1]: inactive

Cc1ncsc1-c1ccc([C@H](C)NC(=O)[C@@H]2C[C@@H](O)CN2C(=O)[C@@H](NCCOCCOCCOCCOCCn2cc(CNc3cccc(Cc4c(C)c5ccc(Oc6ncccn6)cc5oc4=O)c3F)nn2)C(C)(C)C)cc1
Activity [2]: inactive

Cc1c(Cc2cccc(NCc3cn(CCOCCOCCOCCNc4cccc5c4C(=O)N(C4CCC(=O)NC4=O)C5=O)nn3)c2F)c(=O)oc2cc(Oc3ncccn3)ccc12 (configuration not stated)
Activity [1]: inactive

Cc1ncsc1-c1ccc([C@H](C)NC(=O)[C@@H]2C[C@@H](O)CN2C(=O)[C@@H](NCCOCCOCCOCCOCCOCCn2cc(CNc3cccc(Cc4c(C)c5ccc(Oc6ncccn6)cc5oc4=O)c3F)nn2)C(C)(C)C)cc1
Activity [2]: inactive

Cc1c(Cc2cccc(NC(=O)CCCCCCNC(=O)CCC(=O)Nc3cccc4c3C(=O)N(C3CCC(=O)NC3=O)C4=O)c2F)c(=O)oc2cc(Oc3ncccn3)ccc12 (configuration not stated)
Activity [4]: 45%

Cc1c(Cc2cccc(NC(=O)CCCNC(=O)CCC(=O)Nc3cccc4c3C(=O)N(C3CCC(=O)NC3=O)C4=O)c2F)c(=O)oc2cc(Oc3ncccn3)ccc12 (configuration not stated)
Activity [4]: inactive

Cc1ncsc1-c1ccc([C@H](C)NC(=O)[C@@H]2C[C@@H](O)CN2C(=O)[C@@H](NCCOCCOCCOCCn2cc(CNc3cccc(Cc4c(C)c5ccc(Oc6ncccn6)cc5oc4=O)c3F)nn2)C(C)(C)C)cc1
Activity [2]: inactive

Cc1ncsc1-c1ccc([C@H](C)NC(=O)[C@@H]2C[C@@H](O)CN2C(=O)[C@@H](NC(=O)CCC(=O)NCCCCCCC(=O)Nc2cccc(Cc3c(C)c4ccc(Oc5ncccn5)cc4oc3=O)c2)C(C)(C)C)cc1
Activity [3]: < 5%

Cc1c(Cc2cccc(NCc3cn(CCOCCOCCOCCOCCOCCNc4cccc5c4C(=O)N(C4CCC(=O)NC4=O)C5=O)nn3)c2F)c(=O)oc2cc(Oc3ncccn3)ccc12 (configuration not stated)
Activity [1]: inactive

Cc1ncsc1-c1ccc([C@H](C)NC(=O)[C@@H]2C[C@@H](O)CN2C(=O)[C@@H](NCCOCCOCCOCCOCCn2cc(CNc3cccc(Cc4c(C)c5ccc(Oc6ncccn6)cc5oc4=O)c3)nn2)C(C)(C)C)cc1
Activity [2]: inactive

Cc1ncsc1-c1ccc([C@H](C)NC(=O)[C@@H]2C[C@@H](O)CN2C(=O)[C@@H](NC(=O)CCC(=O)NCCCC(=O)Nc2cccc(Cc3c(C)c4ccc(Oc5ncccn5)cc4oc3=O)c2)C(C)(C)C)cc1
Activity [3]: < 5%
Activity (A-375 [5]): 21%

Cc1ncsc1-c1ccc([C@H](C)NC(=O)[C@@H]2C[C@@H](O)CN2C(=O)[C@@H](NCCOCCOCCn2cc(CNc3cccc(Cc4c(C)c5ccc(Oc6ncccn6)cc5oc4=O)c3F)nn2)C(C)(C)C)cc1
Activity [2]: 20%

Cc1ncsc1-c1ccc([C@H](C)NC(=O)[C@@H]2C[C@@H](O)CN2C(=O)[C@@H](NC(=O)CCC(=O)NCCCCCCCC(=O)Nc2cccc(Cc3c(C)c4ccc(Oc5ncccn5)cc4oc3=O)c2F)C(C)(C)C)cc1
Activity [3]: 78%

Cc1ncsc1-c1ccc([C@H](C)NC(=O)[C@@H]2C[C@@H](O)CN2C(=O)[C@@H](NC(=O)CCC(=O)NCCCCCC(=O)Nc2cccc(Cc3c(C)c4ccc(Oc5ncccn5)cc4oc3=O)c2F)C(C)(C)C)cc1
Activity [3]: 72%

Cc1ncsc1-c1ccc([C@H](C)NC(=O)[C@@H]2C[C@@H](O)CN2C(=O)[C@@H](NCCOCCOCCn2cc(CNc3cccc(Cc4c(C)c5ccc(Oc6ncccn6)cc5oc4=O)c3)nn2)C(C)(C)C)cc1
Activity [2]: inactive

Cc1c(Cc2cccc(NC(=O)CCCCCCCNC(=O)CCC(=O)Nc3cccc4c3C(=O)N(C3CCC(=O)NC3=O)C4=O)c2F)c(=O)oc2cc(Oc3ncccn3)ccc12 (configuration not stated)
Activity [4]: 30%

Cc1c(Cc2cccc(NC(=O)CCCCNC(=O)CCC(=O)Nc3cccc4c3C(=O)N(C3CCC(=O)NC3=O)C4=O)c2F)c(=O)oc2cc(Oc3ncccn3)ccc12 (configuration not stated)
Activity [4]: < 5%

Cc1ncsc1-c1ccc([C@H](C)NC(=O)[C@@H]2C[C@@H](O)CN2C(=O)[C@@H](NC(=O)CCC(=O)NCCCCCCCCCCCC(=O)Nc2cccc(Cc3c(C)c4ccc(Oc5ncccn5)cc4oc3=O)c2)C(C)(C)C)cc1
Activity [3]: < 5%

CNS(=O)(=O)Nc1cccc(Cc2c(C)c3ccc(Oc4ncccn4)cc3oc2=O)c1F
pIC50 (A-375 [6]): 5.72

Cc1ncsc1-c1ccc([C@H](C)NC(=O)[C@@H]2C[C@@H](O)CN2C(=O)[C@@H](NC(=O)CCC(=O)NCCCCCCCCCCC(=O)Nc2cccc(Cc3c(C)c4ccc(Oc5ncccn5)cc4oc3=O)c2)C(C)(C)C)cc1
Activity [3]: < 5%

Cc1ncsc1-c1ccc([C@H](C)NC(=O)[C@@H]2C[C@@H](O)CN2C(=O)[C@@H](NC(=O)CCC(=O)NCCCCC(=O)Nc2cccc(Cc3c(C)c4ccc(Oc5ncccn5)cc4oc3=O)c2F)C(C)(C)C)cc1
Activity [7]: inactive
DC50 [8]: 200 nM
Activity [9]: Active
Activity [3]: 85%
Ratio IC50 [10]: 10
Activity [11]: > 70%
pIC50 (A549): 4.56
Activity (A-375 [5]): 60%
DC50 [12]: 300 nM
Activity [13]: inactive
DC50 [14]: 2800 nM
pIC50 (A-375 [6]): 5.55
Activity [15]: inactive
Activity [16]: inactive
Activity [17]: Active

Cc1c(Cc2cccc(NCc3cn(CCOCCOCCOCCNc4cccc5c4C(=O)N(C4CCC(=O)NC4=O)C5=O)nn3)c2)c(=O)oc2cc(Oc3ncccn3)ccc12 (configuration not stated)
Activity [1]: inactive

Cc1ncsc1-c1ccc([C@H](C)NC(=O)[C@@H]2C[C@@H](O)CN2C(=O)[C@@H](NCCOCCOCCOCCOCCOCCn2cc(CNc3cccc(Cc4c(C)c5ccc(Oc6ncccn6)cc5oc4=O)c3)nn2)C(C)(C)C)cc1
Activity [2]: inactive

Cc1c(Cc2cccc(NCc3cn(CCOCCOCCNc4cccc5c4C(=O)N(C4CCC(=O)NC4=O)C5=O)nn3)c2F)c(=O)oc2cc(Oc3ncccn3)ccc12 (configuration not stated)
Activity [1]: inactive

Cc1ncsc1-c1ccc([C@H](C)NC(=O)[C@@H]2C[C@@H](O)CN2C(=O)[C@@H](NC(=O)CCC(=O)NCCCC(=O)Nc2cccc(Cc3c(C)c4ccc(Oc5ncccn5)cc4oc3=O)c2F)C(C)(C)C)cc1
Activity [3]: 20%
Activity (A-375 [5]): 13%

Cc1c(Cc2cccc(NCc3cn(CCOCCOCCOCCOCCOCCNc4cccc5c4C(=O)N(C4CCC(=O)NC4=O)C5=O)nn3)c2)c(=O)oc2cc(Oc3ncccn3)ccc12 (configuration not stated)
Activity [1]: inactive

Cc1c(Cc2cccc(NCc3cn(CCOCCOCCOCCOCCNc4cccc5c4C(=O)N(C4CCC(=O)NC4=O)C5=O)nn3)c2)c(=O)oc2cc(Oc3ncccn3)ccc12 (configuration not stated)
Activity [1]: inactive

Cc1c(Cc2cccc(NC(=O)CCCCCNC(=O)CCC(=O)Nc3cccc4c3C(=O)N(C3CCC(=O)NC3=O)C4=O)c2F)c(=O)oc2cc(Oc3ncccn3)ccc12 (configuration not stated)
Activity [4]: inactive
